Bioassay records deposited in PubChem by several laboratories.
SENP8 block-1 = SENP8 protease inhibition; Q96LD8; purified SENP8, Z-RLRGG-aminoluciferin cleavage, luminescence; inhibition, % at 10 µM; 330,000 compounds, 1.2% hits; in the data active means inhibition above about 50%
Target sequence (Q96LD8 whole entry, looked up): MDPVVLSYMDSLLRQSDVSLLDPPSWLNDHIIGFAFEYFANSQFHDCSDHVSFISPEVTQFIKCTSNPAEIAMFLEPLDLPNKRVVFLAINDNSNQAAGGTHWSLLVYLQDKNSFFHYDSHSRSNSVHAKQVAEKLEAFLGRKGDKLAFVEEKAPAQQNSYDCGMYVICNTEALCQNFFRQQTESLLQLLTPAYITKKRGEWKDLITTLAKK
Platelet DG rel = modulates dense granule release in human platelets | human platelet-rich plasma, SFLLRN dense granule ATP release, luminescence | inhibition, %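 (compounds screened at 7.5 µM in platelet-rich plasma)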 | 300,000 compounds, 0.22% hits | AID 1663;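 active means mean replicate score, as percent of positive control, at or above 50; inconclusive means mean below 50 but at least one replicate at or above 50; inactive means mean and every replicate below 50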
SENP6 inh = inhibitors of human SENP6 protease | 330,000 compounds, 1.8% hits | AID 2599 | Q9GZR1 | inhibition, % at 10 µM | Recombinant SENP6 catalytic domain, aminoluciferin luminescence;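 active means inhibition above about 50% at the single tested dose, limit read from the data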;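 further: plate controls were DMSO wells with enzyme for no effect and DMSO wells lacking enzyme for full effect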
SENP7 inh = blocks the human protease SENP7; recombinant SENP7, Z-RLRGG-aminoluciferin luminescence, 40 min; inhibition, % at 5 µM; 330,000 compounds, 1.5% hits;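 active means inhibition above about 50% at the single test dose, limit read from the data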;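 further: plate controls were DMSO with enzyme for no effect and no enzyme buffer wells for full effect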
SENP8 block-2 = SENP8 (human) protease inhibition; Q96LD8; recombinant SENP8, Nedd8 substrate fluorescence; inhibition, % at 20 µM; 360,000 compounds, 0.64% hits; in the data active means inhibition mostly above about 40%, no sharp cut-off; inactive means mostly below about 27%
SENP1 inh = blocks the human SENP1 SUMO protease catalytic domain; AID 624204; inhibition, % at 10 µM; Q9P0U3; recombinant SENP1 catalytic domain, CyPet-SUMO1-YPet FRET cleavage; 360,000 compounds, 0.21% hits;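 active means inhibition at least 30% at 10 µM, raw YFP signal under a set limit, fluorescence ratio 0.5 to 1.5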;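 further: 0% = enzyme with DMSO and 100% = no enzyme wells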
Target sequence (Q9P0U3 419-644 limits assumed): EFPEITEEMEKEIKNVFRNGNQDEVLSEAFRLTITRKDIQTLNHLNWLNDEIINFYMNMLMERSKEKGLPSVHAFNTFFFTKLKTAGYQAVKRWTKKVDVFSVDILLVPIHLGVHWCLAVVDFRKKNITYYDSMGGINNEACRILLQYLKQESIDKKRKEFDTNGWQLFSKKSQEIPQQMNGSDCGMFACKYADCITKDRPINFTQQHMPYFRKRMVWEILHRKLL
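Test system: recombinant human SENP1 catalytic domain, His6-tagged / Medium: pH 8 Tris buffer with EDTA, NaCl, BME, BSA, NP40, catalase / Also added: SUMO1 FRET substrate flanked by Cypet and Ypet, 25 nM / Times: 50 min reaction at room temperature / Signal: FRET, CFP and YFP emission / Control set: no-enzyme low control and enzyme-plus-DMSO high control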
SENP8 conf = confirmation of human SENP8 protease inhibitors; AID 488912; inhibition, % at 12.5 µM; shares compounds with SENP7 inh; 6,200 compounds, 40% hits; Recombinant SENP8, Z-RLRGG-aminoluciferin luminescence, 60 min;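 active means mean inhibition across replicates above about 50%, limit read from the data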
SENP6 conf = confirmation of human SENP6 protease inhibitors; shares compounds with SENP7 inh; inhibition, % at 12.5 µM; recombinant SENP6, Z-RLRGG-aminoluciferin luminescence; 6,200 compounds, 58% hits
SENP7 conf = human SENP7 inhibition, confirmed; shares compounds with SENP7 inh; recombinant SENP7, Z-RLRGG-aminoluciferin luminescence, 40 min; inhibition, % at 12.5 µM; 6,200 compounds, 69% hits
Casp3 SENP sel = inhibits human caspase-3 in SENP selectivity test; 6,200 compounds, 60% hits; purified caspase-3, Z-DEVD-aminoluciferin luminescence, 60 min; AID 488918; inhibition, % at 12.5 µM; shares compounds with SENP7 inh;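 active means mean inhibition above about 50%, limit read from the data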;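 further: plate controls were enzyme with DMSO for no effect and wells without caspase-3 for full effect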
Target sequence (P42574 28-227 limits assumed): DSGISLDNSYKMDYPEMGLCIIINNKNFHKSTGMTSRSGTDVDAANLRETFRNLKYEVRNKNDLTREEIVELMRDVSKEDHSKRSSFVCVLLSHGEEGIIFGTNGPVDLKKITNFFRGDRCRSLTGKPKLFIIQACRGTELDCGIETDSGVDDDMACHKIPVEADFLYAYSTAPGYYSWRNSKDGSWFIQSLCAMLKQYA
SENP luc ctr = counter-screen for SENP inhibitors: luminescence interference. Pre-incubated SENP8/Z-RLRGG-aminoluciferin, luciferase luminescence interference. shares compounds with SENP7 inh. 6,200 compounds, 39% hits. inhibition, % at 12.5 µM. AID 488919;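 active means mean inhibition above about 50% when retested at one dose, limit read from the data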;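 further: plate controls were DMSO wells with completed reaction for no effect and substrate without enzyme for full effect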
* marks the source's active call; other numbers are inactive results; i = inactive; ? = inconclusive; nt = not tested or not shown. The list is not random: actives were taken first. Their share in the collection is about 2.6%.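 How the source made its calls, unless noted: active means mean inhibition above about 50% in the one-dose retest (limit read from the data); inactive means the rest.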

SMILES | SENP8 block-1 | Platelet DG rel | SENP6 inh | SENP7 inh | SENP8 block-2 | SENP1 inh | SENP8 conf | SENP6 conf | SENP7 conf | Casp3 SENP sel | SENP luc ctr
COc1ccc(-c2cn3ccc4ccccc4c3n2)cc1 | 83* | 2 | 92* | 92* | i | 2 | 30 | 86* | 100* | 87* | 46
COc1ccc(S(=O)(=O)N2CCCCCC2)cc1NC(=O)CN1C(=O)CNC1=O | 5 | nt | 9 | 0 | 14 | 0 | nt | nt | nt | nt | nt
O=C(Nc1ccc(Cl)cc1)c1ccc2c(=O)n3c(nc2c1)CCCCC3 | -11 | 2 | -11 | 4 | 14 | -1 | nt | nt | nt | nt | nt
CCN(CC)C(=O)c1nc[nH]c1C(=O)N1CCc2ccccc2C1 | 0 | nt | 14 | 0 | 12 | 3 | nt | nt | nt | nt | nt
Brc1ccc(-c2nc(N/N=C/c3cccnc3)c3ccccc3n2)cc1 | 85* | 72* | 90* | 90* | -105 | -11 | 5 | 5 | 2 | 5 | 3
CCOC(=O)c1sc(NC(=O)c2cccs2)nc1C | nt | nt | nt | nt | -48 | 1 | nt | nt | nt | nt | nt
Fc1ccc(CSc2nc3ccccc3[nH]2)cc1 | 71* | 7 | 83* | 7 | 7 | 1 | 83* | 79* | 94* | 74* | 79*
Cc1cccc(/N=C/c2sc3ccccc3c2O)n1 | 62* | 51* | 80* | 90* | -359 | -38 | 44 | 44 | 15 | 15 | 12
COc1ccc(/C(C)=N/Nc2nncc3ccccc23)cc1 | 46 | 10 | 46 | 75* | 23 | 2 | 2 | 6 | 10 | 18 | -4
O=C(Cc1n[nH]c(=O)c2ccccc12)OCC(=O)c1ccc(OC(F)F)cc1OC(F)F | -11 | 4 | -25 | 10 | 13 | 2 | nt | nt | nt | nt | nt
CC1(C(=O)Nc2ccc3c(c2)OCCO3)CN(S(C)(=O)=O)CC(=O)N1CCc1ccc(O)cc1 (stereo not given) | nt | nt | nt | nt | 8 | -3 | nt | nt | nt | nt | nt
Cc1ccc2c(c1)C(=O)CCN2 | 0 | 1 | -6 | -3 | -48 | 30 | nt | nt | nt | nt | nt
CSc1nc2nc3c(cn2n1)C(=O)CC(c1ccccc1)C3 (stereo not given) | 0 | 1 | 4 | -13 | -4 | 54 | nt | nt | nt | nt | nt
Cc1nc(C)c(-c2csc(Nc3ccccn3)n2)s1 | 61* | 1 | 74* | 54* | -17 | 1 | 37 | 65* | 88* | 46 | 68*
CC(=O)c1sc(NC(=O)c2ccccc2C)nc1C | 67* | 5 | 79* | 82* | 6 | 2 | 40 | 67* | 93* | 90* | 52*
O=C(NNC(=O)c1ccc(NC(=O)c2ccccc2)cc1)c1ccc(F)cc1 | 5 | -1 | 4 | 1 | -16 | 1 | nt | nt | nt | nt | nt
O=C1NCCN1c1ccccc1 | nt | nt | nt | nt | 8 | 2 | nt | nt | nt | nt | nt
COc1ccc(NC(=O)CSc2ncn(-c3ccccc3)n2)cc1Cl | 5 | -5 | 93* | 8 | 13 | 1 | 13 | 9 | 4 | 0 | 1
COc1cc(/C=N/n2cnnc2)ccc1OCc1ccccc1 | 9 | -8 | -4 | -5 | -16 | 5 | nt | nt | nt | nt | nt
COc1cccc(NC(=O)c2ccc(CN3CCOCC3)cc2)c1 | 12 | 4 | 50* | 39 | 8 | -2 | 27 | 21 | 57* | 63* | 34
Cc1ccc(CONC(=O)c2cccc(C)c2)cc1 | 34 | nt | 65* | 48 | 9 | 3 | 46 | 43 | 78* | 77* | 56*
Cc1ccccc1C(=O)NNc1ccc(-c2csnn2)cc1 | 7 | 25 | -14 | -2 | 19 | 2 | nt | nt | nt | nt | nt
CCn1nc(C)c(CN2CCC(n3nccc3NC(=O)c3ccc4c(c3)OCO4)CC2)c1C | 6 | 4 | -3 | -1 | 8 | 1 | nt | nt | nt | nt | nt
O=S(=O)(c1ccc(Cl)c(NC(=S)Nc2cccc(O)c2)c1)N1CCOCC1 | -7 | 2 | 10 | 5 | 13 | 3 | nt | nt | nt | nt | nt
Oc1ccc(-c2cn3cc(C(F)(F)F)ccc3n2)cc1 | 26 | 36 | 55* | 23 | -326 | 2 | 58* | 52* | 83* | 60* | 65*
SMILES | SENP8 block-1 | Platelet DG rel | SENP6 inh | SENP7 inh | SENP8 block-2 | SENP1 inh | SENP8 conf | SENP6 conf | SENP7 conf | Casp3 SENP sel | SENP luc ctr
Cc1cccc(N=Nc2c(C)nn(-c3ccccc3)c2N)c1C | 5 | -1 | 5 | -6 | 28 | -1 | nt | nt | nt | nt | nt
O=C(COC(=O)c1cccnc1Cl)c1ccccc1 | 23 | 4 | 78* | 65* | 1 | 2 | 56* | 53* | 87* | 86* | 71*
Cc1cn([C@H]2C[C@H](O)[C@@H](CNC(=O)[C@H](N)Cc3cn(COCc4ccccc4)cn3)O2)c(=O)[nH]c1=O | nt | nt | nt | nt | 19 | 0 | nt | nt | nt | nt | nt
Cn1cccc1C(=O)Nc1nc(-c2ccccn2)cs1 | 43 | 25 | 74* | 62* | 12 | -3 | 76* | 76* | 93* | 84* | 78*
O=C(Oc1ccc2ccccc2c1Cl)N1CCCCCC1 | 54* | -11 | 76* | 53* | 20 | 0 | 71* | 70* | 87* | 45 | 37
O=c1[nH]c2ccccc2nc1/C=C/c1ccc(Cl)cc1 | -1 | -3 | -10 | 72* | -377 | -22 | 1 | 2 | 2 | 4 | 2
COc1ccccc1/C=C/c1nc(C#N)c(N(C)C)o1 | 46 | 0 | 57* | 30 | i | -26 | 20 | 57* | 42 | 53* | 10
Cc1ccc(C2CC(=O)N3CN(Cc4ccco4)CSC3=C2C#N)cc1 (stereo not given) | -2 | 10 | 12 | 6 | 0 | -7 | nt | nt | nt | nt | nt
COc1ccc2oc(C(=O)Nc3nccs3)c(C)c2c1 | -5 | -18 | 30 | 83* | -145 | -13 | 15 | 34 | 39 | 41 | 20
COc1ccc(/C=C2\SC(=S)N(CCCC(=O)N3CCN(C)CC3)C2=O)cc1 | 39 | -3 | 70* | 28 | 13 | -22 | 57* | 53* | 76* | 54* | 52*
